CHT PAM – CHT positive allosteric modulators, primary screen, cell-based, membrane potential dye, choline EC20; High affinity choline transporter 1 (Homo sapiens), Q9GZV3; CHT-expressing cells; active compounds read high; LV-AA mutant CHT in HEK293 cells; B-score at 10 µM; 310,000 compounds, 0.49% hits; AID 488977, 2010;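 active = initial fluorescence not abnormally high and integrated response B-score, plate-corrected, over 3 SD above library mean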
Target sequence (Q9GZV3 whole entry, looked up): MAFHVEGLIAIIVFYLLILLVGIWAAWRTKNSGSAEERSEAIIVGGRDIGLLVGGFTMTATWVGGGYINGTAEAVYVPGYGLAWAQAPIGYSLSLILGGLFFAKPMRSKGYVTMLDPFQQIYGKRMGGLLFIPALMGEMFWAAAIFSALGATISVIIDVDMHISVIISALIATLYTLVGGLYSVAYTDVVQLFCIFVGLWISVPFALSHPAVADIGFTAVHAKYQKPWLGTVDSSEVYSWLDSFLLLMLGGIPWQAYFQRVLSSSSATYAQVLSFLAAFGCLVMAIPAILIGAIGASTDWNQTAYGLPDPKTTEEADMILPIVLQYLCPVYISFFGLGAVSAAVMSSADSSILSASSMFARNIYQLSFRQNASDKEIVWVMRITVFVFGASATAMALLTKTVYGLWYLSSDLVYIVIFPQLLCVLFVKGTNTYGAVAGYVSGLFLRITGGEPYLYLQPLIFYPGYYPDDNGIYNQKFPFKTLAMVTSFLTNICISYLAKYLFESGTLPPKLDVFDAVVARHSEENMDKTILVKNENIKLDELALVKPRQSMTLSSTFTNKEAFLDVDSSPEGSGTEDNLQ
PolyA inhibitor – polyadenylation inhibitors in yeast reporter cells, primary screen, luminescence, S. cerevisiae; S. cerevisiae SKY197-pL101 polyadenylation reporter, beta-gal luminescence; efflux-impaired pdr1/pdr3 knockout yeast; score 100 = 6 SD above DMSO; activity score, % at 12 µM; 300,000 compounds, 0.02% hits;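 active = lowest replicate activity score at least 50, where 100 means six control SD above control mean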;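 note: yeast exposed to compound for 9 h at 30 °C; higher score means more reporter readthrough which indicates perturbed polyadenylation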
CHT inh – inhibitors of human choline transporter CHT. CHT-expressing cells, membrane potential dye, choline response; active compounds read low. B-score at 10 µM. 310,000 compounds, 0.86% hits;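 active = B-score over 3 SD under the library average, and starting fluorescence ratio not unusually high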;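 note: choline stimulus applied at its EC90 after an EC20 pre-addition; B-score computed on integrated fluorescence ratio after choline addition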
T cruzi repl – inhibitors of intracellular T. cruzi growth, primary screen, luminescence, NIH3T3 host cells. T. cruzi beta-gal in NIH3T3, 90 h. inhibition, % (concentration not given with the values). 300,000 compounds, 1.4% hits. AID 1885, 2009;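 active = mean inhibition across valid replicates above about 55%, limit read from the data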;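 note: signal also drops with host cell toxicity which is not excluded here; higher percent means less beta-gal luminescence so fewer parasites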
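System: NIH/3T3 fibroblasts plus reporter T. cruzi. Medium: DMEM plus 2% FBS. Probe or stimulus: 5000 reporter trypomastigotes per well. Compound: single 50 nL compound addition per well in DMSO. Incubation: co-culture of at least 90 h after 3 h attachment. Detection: GalScreen β-gal luminescence, detergent lysis, 60 min. Evaluation: parasite load inhibition, %.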
Numbers stand for hits; ! = not confirmed by another sample. Rows were chosen to be rich in hits. Some 2.6% of all compounds tested hit in one or more screens of this group.

Results for Cc1ccccc1Nc1nc(NCc2ccco2)c2ccccc2n1 ?
CHT PAM: inactive; PolyA inhibitor: inactive; CHT inh: inactive; T cruzi repl: 58

What do the screens show for `Cc1ccc(NS(=O)(=O)c2ccc(-c3cnc(C4CC4)o3)cc2)cc1`?
CHT PAM: inactive; PolyA inhibitor: inactive; CHT inh: inactive; T cruzi repl: inactive

How did Cc1ccc2c(c1)c(/C=C/c1cc[n+](C)cc1)c(C)n2C do in these assays?
CHT PAM: inactive; PolyA inhibitor: inactive; CHT inh: inactive; T cruzi repl: 66.2

Results for O=C(CNC(=O)c1ccc(S(=O)(=O)N2CCCC2)cc1)N/N=C/c1ccco1 ?
CHT PAM: inactive; PolyA inhibitor: inactive; CHT inh: inactive; T cruzi repl: inactive

Results for CCOC(=O)c1cnc(-n2nc(C)cc2C)nc1NCCc1ccccc1 ?
CHT PAM: inactive; PolyA inhibitor: inactive; CHT inh: inactive; T cruzi repl: 55

Results for CCc1ccc(NC(=O)CSc2nc3cc(C(=O)OC)ccc3c(=O)n2Cc2ccco2)cc1 ?
CHT PAM: inactive; PolyA inhibitor: inactive; CHT inh: inactive; T cruzi repl: inactive

What do the screens show for `O=C(O)c1ccccc1C(=O)NCc1cccnc1`?
CHT PAM: inactive; PolyA inhibitor: inactive; CHT inh: inactive; T cruzi repl: inactive

Results for CCCCNC(=O)c1cn(CC)c2ccc(S(=O)(=O)N3CCCCCC3)cc2c1=O ?
CHT PAM: inactive; PolyA inhibitor: inactive; CHT inh: inactive; T cruzi repl: inactive

How did O=C(Cn1[nH]c(=O)c2ccccc2c1=O)OCC(=O)c1ccccc1Cl do in these assays?
CHT PAM: inactive; PolyA inhibitor: inconclusive; CHT inh: inactive; T cruzi repl: inactive

Results for CC(C)(C)C(=O)Nc1c2c(nn1-c1ccccc1)CSC2 ?
CHT PAM: inactive; PolyA inhibitor: inactive; CHT inh: inactive; T cruzi repl: inactive

Results for CN(C)CCN(C(=O)c1ccc(S(=O)(=O)N(C)c2ccccc2)cc1)c1nc2cc3c(cc2s1)OCO3 ?
CHT PAM: inactive; PolyA inhibitor: inactive; CHT inh: inactive; T cruzi repl: 57

Results for O=C(NCc1nc(-c2ccc(C(F)(F)F)cc2)no1)Nc1cc(Cl)cc(Cl)c1 ?
CHT PAM: inactive; PolyA inhibitor: inactive; CHT inh: inactive; T cruzi repl: 59.6

How did CN(C)C(CNC(=O)c1cc(S(=O)(=O)N(C)Cc2ccccc2)ccc1Cl)c1ccco1 (stereo not given) do in these assays?
CHT PAM: inactive; PolyA inhibitor: inactive; CHT inh: inactive; T cruzi repl: inactive

What do the screens show for `Cc1sc2ncnc(N3CCC(C)CC3)c2c1C`?
CHT PAM: inactive; PolyA inhibitor: inactive; CHT inh: inactive; T cruzi repl: inactive

Results for Cc1cc(C(=O)NNc2ccccc2F)no1 ?
CHT PAM: inactive; PolyA inhibitor: inactive; CHT inh: inactive; T cruzi repl: 61

How did Cc1nc(C(=O)NC2CCCCC2)sc1C1(C)CC(c2cccnc2)=NO1 (stereo not given) do in these assays?
CHT PAM: inactive; PolyA inhibitor: inactive; CHT inh: inactive; T cruzi repl: 61

How did OCCC1CN(Cc2nc3c(s2)CCCC3)CCN1Cc1ccsc1 (stereo not given) do in these assays?
CHT PAM: inactive; PolyA inhibitor: inactive; CHT inh: inactive; T cruzi repl: inactive

What do the screens show for `CCOC(=O)c1cc2cc(OCc3ccccc3)ccc2nc1C`?
CHT PAM: inactive; PolyA inhibitor: inactive; CHT inh: inactive; T cruzi repl: inactive

Results for COc1ccc(N(C(=O)CCl)C(C(=O)NCCc2ccccc2)c2cccs2)cc1Cl (stereo not given) ?
CHT PAM: inactive; PolyA inhibitor: inactive; CHT inh: inactive; T cruzi repl: 63

What do the screens show for `O=C(Nc1cccc(F)c1)Nc1ccc2c(c1)OCO2`?
CHT PAM: inactive; PolyA inhibitor: inactive; CHT inh: inactive; T cruzi repl: inactive

How did CN(C)CCCNc1oc(-c2ccccc2Cl)nc1S(=O)(=O)c1ccc(F)cc1 do in these assays?
CHT PAM: inactive; PolyA inhibitor: inactive; CHT inh: inactive; T cruzi repl: 62.1

How did O=C(Nc1ccc(Cl)cc1)C1C2C=CC3(O2)C1C(=O)N(CCCN1CCCCC1)C3C(=O)NC1CCCCC1 (stereo not given) do in these assays?
CHT PAM: inactive; PolyA inhibitor: inactive; CHT inh: inactive; T cruzi repl: inactive

How did CC(C)c1ccc(C(=O)NCCCN(C)C)cc1 do in these assays?
CHT PAM: inactive; PolyA inhibitor: inactive; CHT inh: inactive; T cruzi repl: 60

How did CC(C)(C)NC(=O)C(c1c[nH]c2ccccc12)N(C(=O)Cn1nnc(-c2ccc(Cl)cc2)n1)c1ccccc1F (stereo not given) do in these assays?
CHT PAM: inactive; PolyA inhibitor: inactive; CHT inh: inactive; T cruzi repl: 55

Results for Nc1nc(-c2ccccn2)nc(N)c1Cc1ccc(Cl)cc1Cl ?
CHT PAM: inactive; PolyA inhibitor: inactive; CHT inh: inactive; T cruzi repl: 73

What do the screens show for `O=[N+]([O-])c1nn(-c2ccc3c(c2)OCCO3)n(O)c1=NC1CCCCCC1`?
CHT PAM: inactive; PolyA inhibitor: inactive; CHT inh: inactive; T cruzi repl: 59

What do the screens show for `COc1ccc(C(=O)C[n+]2cc(-c3ccc(OC)cc3)n3c2CCCC3)cc1`?
CHT PAM: inactive; PolyA inhibitor: inactive; CHT inh: inactive; T cruzi repl: 62!

What do the screens show for `Cc1ccc(S(=O)(=O)N2CCCC2)cc1C(=O)NCCN1CCOCC1`?
CHT PAM: inactive; PolyA inhibitor: inactive; CHT inh: inactive; T cruzi repl: inactive

How did CCC(CC)CN1C(N(C)C)=NC[C@@H]1CC(C)C do in these assays?
CHT PAM: inactive; CHT inh: inactive

Results for O=C(NCC1CCCN(Cc2ccc3nonc3c2)C1)c1cccc(C(F)(F)F)c1 (stereo not given) ?
CHT PAM: inactive; PolyA inhibitor: inactive; CHT inh: inactive; T cruzi repl: 58

What do the screens show for `O=C(NNC(=O)C1CC1)c1ccc(-c2ccccc2)cc1`?
CHT PAM: inactive; PolyA inhibitor: inactive; CHT inh: inactive; T cruzi repl: inactive

How did CC1(C)CC1C(=O)Nc1ccc([N+](=O)[O-])cc1Br (stereo not given) do in these assays?
CHT PAM: inactive; PolyA inhibitor: inactive; CHT inh: inactive; T cruzi repl: inactive

What do the screens show for `CCc1cc(=O)oc2cc(C)cc(OC(C)C(=O)NCCN3CCOCC3)c12` (stereo not given)?
CHT PAM: inactive; PolyA inhibitor: inactive; CHT inh: inactive; T cruzi repl: inactive

Results for COc1ccc(-n2cnc3ccccc3c2=O)c([N+](=O)[O-])c1 ?
CHT PAM: inactive; PolyA inhibitor: inactive; CHT inh: inactive; T cruzi repl: inactive

Results for COc1ccccc1C(NC(C)=O)c1cc(Cl)c2cccnc2c1O (stereo not given) ?
CHT PAM: inactive; PolyA inhibitor: inactive; CHT inh: inactive; T cruzi repl: 60.7

Results for COc1ccc(OC)c(N/C(C)=C/C(=O)c2ccccc2)c1 ?
CHT PAM: inactive; PolyA inhibitor: inactive; CHT inh: inactive; T cruzi repl: 56

Screening data as filed in PubChem.
